Consider six molecules from ChEMBL document CHEMBL4414632, “Design, Synthesis, and Biological Evaluation of Novel Indoles Targeting the Influenza PB2 Cap Binding Region” (J Med Chem, 2019).

Structures are written as SMILES. The source made the active and inactive calls. No cut-off for these calls is given here.

The nature of data set [1]: Therapeutic index, ratio of CC50 for dog MDCK cells to IC50 for Influenza A virus A/[…]/3/1975 (H3N2). In kind it is toxicity. Conditions: read-out: Ratio CC50/IC50.
The subject of data set [2] is Influenza A virus. Description: Antiviral activity against Influenza A virus A/[…]/3/1975 (H3N2) infected in MDCK cells assessed as reduction in virus-induced cytopathic effect by measuring ATP level incubated for 24 hrs by ATPlite luminescence assay. Format: functional, organism-based.
In data set [3] the test system is Influenza A virus. Put plainly: Antiviral activity against Influenza A virus (A/Taiwan/1/1986(H1N1)) infected in MDCK cells assessed as reduction in virus-induced cytopathic effect by measuring ATP level incubated for 24 hrs by ATPlite luminescence assay. Format: functional, organism-based. (In general: Cytopathic effects are the visible damage that an infection or toxin causes in cultured cells.)

Data set [4] can be described thus: Therapeutic index, ratio of CC50 for dog MDCK cells to IC50 for Influenza A virus (A/Taiwan/1/1986(H1N1)). In kind it is toxicity. The conditions noted are these: read-out: Ratio CC50/IC50.
Data set [5] deals with Influenza A virus. Description: Antiviral activity against Influenza A virus (A/Puerto Rico/8/34(H1N1)) infected in human A549 cells assessed as reduction in virus neuraminidase level incubated for 24 hrs by fluorescence based assay. Format: functional, organism-based. The conditions noted are these: A/Puerto Rico/8/1934(H1N1), A549, 24 h. The essentials:
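A549 cells, 6,000/well, seeded onto compound (nine four-fold dilutions) in Ham's F12 with 2% FBS, 1% Hepes, gentamycin, 24 h at 37°C, 5% CO2; then infected with A/Puerto Rico/8/34 at MOI 1 for further 24 h.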

A short description of data set [6]: Displacement of gamma-[6-aminohexyl]-GTP-biotin from Influenza A virus A/Victoria/3/1975 (H3N2) N-terminal 6His-tagged PB2 (320 to 484 residues) expressed in Escherichia coli incubated for 1 hr by TR-FRET assay. In general terms: Time-resolved FRET reads energy transfer from a long-lived donor to a nearby acceptor.
A short description of data set [7]: Displacement of gamma-[6-aminohexyl]-GTP-biotin from Influenza B virus B/Brisbane/60/2008 C-terminal 6His-tagged PB2 (320 to 484 residues) expressed in Escherichia coli incubated for 1 hr by TR-FRET assay.
Data set [8] can be described thus: Therapeutic index, ratio of CC50 for human A549 cells to IC50 for Influenza A virus (A/Puerto Rico/8/34(H1N1)). Format: toxicity. The conditions noted are these: read-out: Ratio CC50/IC50.
The test system of data set [9] is Influenza A virus. Put plainly: In vivo antiviral activity against Influenza A virus (A/Puerto Rico/8/34(H1N1)) infected in BALB/c mouse assessed as survival rate at 30 mg/kg, po administered bid for 10 days after 48 hrs post infection and observed for 21 days relative to control. In kind it is functional, A/Puerto Rico/8/1934(H1N1).
Data set [10] deals with Glycogen synthase kinase-3 beta (Homo sapiens) (UniProt P49841). Description: Inhibition of GSK3beta (unknown origin) at 1 uM.
The subject of data set [11] is Influenza A virus. Description: In vivo antiviral activity against Influenza A virus (A/Puerto Rico/8/34(H1N1)) infected in BALB/c mouse assessed as survival rate at 10 mg/kg, po administered bid for 10 days after 48 hrs post infection and observed for 21 days relative to control. In kind it is functional, A/Puerto Rico/8/1934(H1N1).

Chain of Glycogen synthase kinase-3 beta (Homo sapiens) (P49841 whole entry, looked up): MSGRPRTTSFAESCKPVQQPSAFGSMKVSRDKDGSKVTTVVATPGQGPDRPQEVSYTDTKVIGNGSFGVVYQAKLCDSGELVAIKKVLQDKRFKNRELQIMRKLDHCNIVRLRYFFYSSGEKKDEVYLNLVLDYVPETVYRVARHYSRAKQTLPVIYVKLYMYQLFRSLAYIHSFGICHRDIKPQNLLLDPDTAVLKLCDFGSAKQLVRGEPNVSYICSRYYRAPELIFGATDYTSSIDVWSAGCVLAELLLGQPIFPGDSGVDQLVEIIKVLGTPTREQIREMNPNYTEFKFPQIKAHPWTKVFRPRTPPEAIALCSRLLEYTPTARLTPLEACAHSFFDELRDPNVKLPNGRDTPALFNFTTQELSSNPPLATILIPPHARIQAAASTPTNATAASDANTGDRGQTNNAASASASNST

Broadly, the IC50 is the concentration that gives 50% inhibition. Turning to `NC(=O)c1nc(F)cnc1O`, the results for the selectivity ratio in data set [1] and in data set [4] were above 3 and above 6, respectively. In addition, the IC50 in the data set on Influenza A virus [2] amounted to 35700 nM; with Influenza A virus [3], 16800 nM.
Turning to `O=C(O)[C@H]1C2CCC(CC2)[C@@H]1Nc1nc(-c2c[nH]c3c(F)cc(Cl)cc23)ncc1F`, the IC50 is 53 nM with Influenza A virus [5]; 170 nM in data set [6]; above 50 µM in [7]; 47 nM in the data set with Influenza A virus [2]; 21 nM with Influenza A virus [3]. The selectivity ratio is above 485 in data set [8], 28 in data set [1] and 83 in data set [4].
Consider `Cc1cc(F)c2[nH]cc(-c3ncc(F)c(N[C@H]4C5CCC(CC5)[C@@H]4C(=O)O)n3)c2c1`, for which the IC50 in the data set with Influenza A virus [5] was found to be 22 nM; in data set [6] it was 120 nM; in data set [7], 26 µM; in the data set with Influenza A virus [2] it was 11 nM; in the data set on Influenza A virus [3] it was 4 nM. The selectivity ratio in data set [8] was 1490; in data set [1] it was 25; in [4], 75.
Consider `O=C(O)[C@H]1C2CCC(CC2)[C@@H]1Nc1nc(-c2c[nH]c3c(F)cc(F)cc23)ncc1F`, for which the concentration for half-maximal inhibition (IC50) in the data set with Influenza A virus [5] is 22 nM; in [6], 120 nM; in data set [7], above 50 µM. In addition, in the data set on Influenza A virus [9], the Activity was found to be 75%. Besides, the inhibition result in [10] was “inactive”.
Turning to `N#Cc1cc(F)c2[nH]cc(-c3ncc(F)c(N[C@H]4C5CCC(CC5)[C@@H]4C(=O)O)n3)c2c1`, the IC50 turned out to be 43 nM in the data set with Influenza A virus [5]; 80 nM in data set [6]; 13 µM in data set [7]; 19 nM in the data set with Influenza A virus [2]; 11 nM in the data set with Influenza A virus [3]. Further, the selectivity ratio was above 612 in data set [8], 59 in [1] and 97 in data set [4].
`CCOC(=O)C1=C[C@@H](OC(CC)CC)[C@H](NC(C)=O)[C@@H](N)C1` [OSELTAMIVIR]: the Activity with Influenza A virus [11] was 38%. Further, the IC50 with Influenza A virus [5] is 31 nM. The selectivity ratio in data set [8] was above 4130.
